From ChEMBL document CHEMBL4004855, “Synthesis of hetero annulated isoxazolo-, pyrido- and pyrimido carbazoles: Screened for in vitro antitumor activity and structure activity relationships, a novel 2-amino-4-(3'-bromo-4'-methoxyphenyl)-8-chloro-11H-pyrimido[4,5-a]carbazole as an antitumor agent” (Eur J Med Chem, 2017)
Active and inactive are the calls of the source. No cut-off for these calls is given here.

Legend:
Type in all cases: functional, cell-based
[1] = test system: MCF7; assay: Induction of morphological changes in human MCF7 cells assessed as formation of floating cells after 24 hrs by phase contrast microscopy
[2] = test system: MCF7; assay: Induction of morphological changes in human MCF7 cells assessed as cell shrinkage after 24 hrs by phase contrast microscopy
[3] = test system: MCF7; assay: Induction of morphological changes in human MCF7 cells assessed as membrane blebbing after 24 hrs by phase contrast microscopy
[4] = test system: MCF7; assay: Cytotoxicity against human MCF7 cells assessed as reduction in cell viability after 48 hrs by MTT assay; conditions: for IC50: MCF7, 48 h
How it was run: (§1)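 Cells kept in DMEM with 10% FBS, glutamine, HEPES and antibiotics at 37°C, 5% CO2. Seeded at 1×10⁴ cells/well and grown 48 h to 75% confluence, then exposed to serially diluted compounds for 48 h. MTT added for 4 h at 37 °C, formazan dissolved in DMSO, OD read at 620 nm. Viability is given as % of control OD, and IC50 is read from the viability-versus-concentration plot. Three independent experiments in triplicate.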

[5] = test system: A549; assay: Induction of morphological changes in human A549 cells assessed as cell shrinkage after 24 hrs by phase contrast microscopy
[6] = test system: A549; assay: Induction of morphological changes in human A549 cells assessed as membrane blebbing after 24 hrs by phase contrast microscopy
[7] = test system: A549; assay: Induction of morphological changes in human A549 cells assessed as formation of floating cells after 24 hrs by phase contrast microscopy
[8] = test system: MCF7; assay: Induction of apoptosis in human MCF7 cells assessed as chromatin condensation after 24 hrs by AO/EB-dual staining based fluorescent microscopic analysis
How it was run: (§2)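 Treated cells were collected, washed in PBS (pH 7.2), and stained with an AO/EtBr mixture (1:1; […] each in water) for 2 min. They were then washed twice with PBS and viewed by fluorescence microscopy at 400× with a 480 nm excitation filter. Green marks intact membranes; orange/red marks damaged membranes and condensed nuclei. Untreated cells served as control.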

[9] = test system: A549; assay: Cytotoxicity against human A549 cells assessed as reduction in cell viability after 48 hrs by MTT assay; conditions: for IC50: A549, 48 h; how it was run: as §1
[10] = test system: A549; assay: Induction of apoptosis in human A549 cells assessed as nuclear fragmentation after 24 hrs by DAPI-staining based fluorescence microscopic analysis
How it was run: (§3)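 Cells were grown on glass coverslips, treated for 24 h, fixed, and permeabilised with 0.2% Triton X-100 for 10 min at room temperature. They were then stained with DAPI for 3 min and examined by fluorescence microscopy for condensed chromatin and nuclear fragmentation. Untreated cells served as control.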

[11] = test system: MCF7; assay: Induction of apoptosis in human MCF7 cells assessed as nuclear fragmentation after 24 hrs by DAPI-staining based fluorescence microscopic analysis; how it was run: as §3
[12] = test system: A549; assay: Induction of apoptosis in human A549 cells assessed as chromatin condensation after 24 hrs by AO/EB-dual staining based fluorescent microscopic analysis; how it was run: as §2

SMILES	Activity [1]	Activity [2]	Activity [3]	Activity [4]	IC50 [4]	Activity [5]	Activity [6]	Activity [7]	Activity [8]	Activity [9]	IC50 [9]	Activity [10]	Activity [11]	Activity [12]
CCOc1nc2c(c(-c3ccc(OC)c(Br)c3)c1C#N)CCc1c-2[nH]c2ccc(Cl)cc12	Dose-dependent effect	Dose-dependent effect	Dose-dependent effect	Dose-dependent effect	25 µM	Dose-dependent effect	Dose-dependent effect	Dose-dependent effect	Active	Dose-dependent effect	32 µM	inactive	–	–
COc1ccc(-c2nc(N)nc3c2ccc2c4cc(C)ccc4[nH]c23)cc1Br	Dose-dependent effect	Dose-dependent effect	Dose-dependent effect	Dose-dependent effect	22 µM	Dose-dependent effect	Dose-dependent effect	Dose-dependent effect	inactive	Dose-dependent effect	24 µM	Active	Active	–
COc1ccc(-c2onc3c2CCc2c-3[nH]c3ccccc23)cc1Br	–	–	–	Dose-dependent effect	31 µM	–	–	–	–	Dose-dependent effect	33 µM	–	–	–
COc1ccc(-c2onc3c2CCc2c-3[nH]c3ccc(C)cc23)cc1Br	Dose-dependent effect	Dose-dependent effect	Dose-dependent effect	Dose-dependent effect	21 µM	Dose-dependent effect	Dose-dependent effect	Dose-dependent effect	inactive	Dose-dependent effect	28 µM	Active	Active	Active
COc1ccc(-c2nc(N)nc3c2ccc2c4ccccc4[nH]c23)cc1Br	–	–	–	Dose-dependent effect	26 µM	–	–	–	–	Dose-dependent effect	29 µM	–	–	–
CCOc1nc2c(c(-c3ccc(OC)c(Br)c3)c1C#N)CCc1c-2[nH]c2ccc(C)cc12	Dose-dependent effect	Dose-dependent effect	Dose-dependent effect	Dose-dependent effect	25 µM	Dose-dependent effect	Dose-dependent effect	Dose-dependent effect	inactive	Dose-dependent effect	29 µM	–	Active	Active
COc1ccc(-c2nc(N)nc3c2ccc2c4cccc(C)c4[nH]c23)cc1Br	–	–	–	Dose-dependent effect	28 µM	–	–	–	–	Dose-dependent effect	31 µM	–	–	–
CCOc1nc2c(c(-c3ccc(OC)c(Br)c3)c1C#N)CCc1c-2[nH]c2ccccc12	–	–	–	Dose-dependent effect	35 µM	–	–	–	–	Dose-dependent effect	37 µM	–	–	–
COc1ccc(-c2nc(N)nc3c2ccc2c4cc(Cl)ccc4[nH]c23)cc1Br	Dose-dependent effect	Dose-dependent effect	Dose-dependent effect	Dose-dependent effect	20 µM	Dose-dependent effect	Dose-dependent effect	Dose-dependent effect	Active	Dose-dependent effect	25 µM	inactive	–	Active
COc1ccc(-c2onc3c2CCc2c-3[nH]c3c(C)cccc23)cc1Br	–	–	–	Dose-dependent effect	32 µM	–	–	–	–	Dose-dependent effect	35 µM	–	–	–
CCOc1nc2c(c(-c3ccc(OC)c(Br)c3)c1C#N)CCc1c-2[nH]c2c(C)cccc12	–	–	–	Dose-dependent effect	36 µM	–	–	–	–	Dose-dependent effect	39 µM	–	–	–
